Measured values gathered from unrelated publications.
Organism: Mycobacterium tuberculosis variant bovis BCG
Read-out: microbial growth

Structure (SMILES) | system | conditions | MIC
Fc1ccc(COc2ccccc2CNCc2ccccc2)cc1 | ATCC35734 BCG | – | > 62.5 µM
COc1ccc(C=CC(=O)c2ccccc2Cl)cc1OC | BCG | 7 days | 12.5 µg/mL
CNC(=O)c1cc(Oc2ccc(NC(=O)Nc3ccc(Cl)c(C(F)(F)F)c3)cc2)ccn1 | BCG | – | 12.5 µM
COc1ccc(C=CC(=O)c2ccc(Cl)cc2Cl)cc1OC | BCG | 7 days | 200 µg/mL
CO[C@H]1/C=C/O[C@@]2(C)Oc3c(C)c(O)c4c(O)c(c(/C=N/N5CCN(C)CC5)c(O)c4c3C2=O)NC(=O)/C(C)=C\C=C\[C@H](C)[C@H](O)[C@@H](C)[C@@H](O)[C@@H](C)[C@H](OC(C)=O)[C@@H]1C | BCG | – | < 0.2 µg/mL
Fc1ccc(COc2ccccc2CNCc2cccnc2)cc1 | ATCC35734 BCG | – | > 62.5 µM
CO[C@H]1/C=C/O[C@@]2(C)Oc3c(C)c(O)c4c(O)c(c(/C=N/N5CCN(C)CC5)c(O)c4c3C2=O)NC(=O)/C(C)=C\C=C\[C@H](C)[C@H](O)[C@@H](C)[C@@H](O)[C@@H](C)[C@H](OC(C)=O)[C@@H]1C | BCG | 6 days | < 0.78 µM
COc1ccc(C=CC(=O)c2ccccc2Br)cc1OC | BCG | 7 days | 25 µg/mL
c1ccc(COc2ccccc2CNCc2cccnc2)cc1 | ATCC35734 BCG | – | > 62.5 µM
O=C(Nc1ccc2c(c1)OC(F)(F)O2)Nc1ccc(Cl)c(C(F)(F)F)c1 | BCG | – | 3 µM
